Measured values published in ChEMBL document CHEMBL1144296, “3,4-Dihydro-2H-benzoxazinones are 5-HT(1A) receptor antagonists with potent 5-HT reuptake inhibitory activity” (Bioorg Med Chem Lett, 2005).

Assays:
[1] = target: T1, 5-hydroxytryptamine receptor 1A (Homo sapiens) (UniProt P08908); assay: Mean intrinsic activity was measured for the human 5-hydroxytryptamine 1A receptor; n=3
T1 sequence (whole entry): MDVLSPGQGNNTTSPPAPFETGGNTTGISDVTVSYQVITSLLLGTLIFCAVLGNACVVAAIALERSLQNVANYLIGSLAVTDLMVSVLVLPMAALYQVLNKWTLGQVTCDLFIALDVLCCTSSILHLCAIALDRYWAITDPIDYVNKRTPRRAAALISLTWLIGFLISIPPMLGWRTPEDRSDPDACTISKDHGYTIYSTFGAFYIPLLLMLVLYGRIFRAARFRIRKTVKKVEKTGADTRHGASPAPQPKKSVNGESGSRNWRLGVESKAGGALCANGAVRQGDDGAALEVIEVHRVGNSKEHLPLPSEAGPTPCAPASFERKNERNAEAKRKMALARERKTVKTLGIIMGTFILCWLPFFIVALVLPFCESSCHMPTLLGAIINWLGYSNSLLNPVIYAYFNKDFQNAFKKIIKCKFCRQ
Outline: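 [35S]-GTPγS binding in HEK293 cells expressing the human 5-HT1A receptor. Intrinsic activity is the mean of three experiments, each within 0.1 of the mean.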

[2] = target: T2, 5-hydroxytryptamine receptor 1A (Homo sapiens, UniProt P08908); assay: Mean negative logarithim of binding affinity was measured for the human 5-hydroxytryptamine 1A receptor; n>/=3
T2 sequence (P08908 whole entry): T1 sequence (whole entry)

[3] = target: Sodium-dependent serotonin transporter (Rattus norvegicus, UniProt P31652); assay: Mean negative logarithim of binding affinity was measured for the rat serotonin transporter; n>/=3
Sodium-dependent serotonin transporter, sequence (P31652 whole entry): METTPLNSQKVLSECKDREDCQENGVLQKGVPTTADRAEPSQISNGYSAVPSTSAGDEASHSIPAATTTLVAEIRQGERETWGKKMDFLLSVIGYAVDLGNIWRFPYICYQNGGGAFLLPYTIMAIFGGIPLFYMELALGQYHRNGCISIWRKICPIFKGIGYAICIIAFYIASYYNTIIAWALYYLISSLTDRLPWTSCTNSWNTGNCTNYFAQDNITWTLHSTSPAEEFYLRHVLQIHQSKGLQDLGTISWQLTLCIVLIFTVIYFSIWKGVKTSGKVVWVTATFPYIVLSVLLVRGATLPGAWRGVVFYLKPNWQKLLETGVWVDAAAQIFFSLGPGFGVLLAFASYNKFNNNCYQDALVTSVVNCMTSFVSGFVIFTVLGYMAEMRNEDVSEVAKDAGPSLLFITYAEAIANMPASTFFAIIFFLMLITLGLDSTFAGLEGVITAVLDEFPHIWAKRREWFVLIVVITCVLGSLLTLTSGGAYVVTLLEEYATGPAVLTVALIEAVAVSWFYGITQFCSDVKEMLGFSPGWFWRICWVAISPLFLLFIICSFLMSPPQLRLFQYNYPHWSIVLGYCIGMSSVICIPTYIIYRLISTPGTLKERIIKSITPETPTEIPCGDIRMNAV

[4] = target: Beta-2 adrenergic receptor (Homo sapiens, UniProt P07550); assay: Binding affinity for human beta-2 adrenergic receptor by displacing [125I]iodocyanopindolol expressed in hamster CHO cells; assay type: cell-based
Beta-2 adrenergic receptor, sequence (P07550 whole entry): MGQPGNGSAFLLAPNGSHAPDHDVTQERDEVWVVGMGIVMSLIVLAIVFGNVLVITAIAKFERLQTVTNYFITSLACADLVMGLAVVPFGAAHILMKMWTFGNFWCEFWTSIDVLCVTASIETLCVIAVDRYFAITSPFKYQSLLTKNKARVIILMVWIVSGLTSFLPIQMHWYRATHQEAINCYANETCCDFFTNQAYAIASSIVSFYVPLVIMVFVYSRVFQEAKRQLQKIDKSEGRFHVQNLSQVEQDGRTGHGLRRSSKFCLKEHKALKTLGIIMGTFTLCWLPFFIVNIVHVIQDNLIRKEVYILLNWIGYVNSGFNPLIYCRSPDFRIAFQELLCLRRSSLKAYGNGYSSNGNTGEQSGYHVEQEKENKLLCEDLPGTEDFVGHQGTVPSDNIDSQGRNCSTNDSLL

SMILES	IA [1]	Ki [2]	Ki [3]	Ki [4]
CC(COc1ccc2c(c1)NC(=O)CO2)NCC(O)COc1cccc2[nH]ccc12 (stereo in doubt; 1a) [listing 1 of 2 here]	0.4	–	–	–
N#Cc1cc2c(OCCN3CCC(Oc4ccc5c(c4)NC(=O)CO5)CC3)cccc2[nH]1	0.3	0.00158 µM	0.00794 µM	–
O=C1COc2ccc(CN3CCN(CCOc4cccc5ncccc45)CC3)cc2N1	0.2	0.01 µM	0.0316 µM	–
CC(COc1ccc2c(c1)NC(=O)CO2)NCC(O)COc1cccc2[nH]ccc12 (stereo in doubt; 1d) [listing 1 of 2 here]	–	–	0.316 µM	–
CC(COc1ccc2c(c1)NC(=O)CO2)NCC(O)COc1cccc2[nH]ccc12 (stereo in doubt; 1c) [listing 1 of 2 here]	–	–	0.1 µM	–
CC(COc1ccc2c(c1)NC(=O)CO2)NCC(O)COc1cccc2[nH]ccc12 (stereo in doubt; 1d) [listing 2 of 2 here]	0.2	–	–	–
O=C1COc2ccc(CC3CCN(CCOc4cccc5ncccc45)CC3)cc2N1	0.2	0.00126 µM	0.00631 µM	–
CC(COc1ccc2c(c1)NC(=O)CO2)NCC(O)COc1cccc2[nH]ccc12 (stereo in doubt; 1b)	0.3	–	–	–
O=C1COc2ccc(OC3CCN(CCOc4cccc5ncccc45)CC3)cc2N1	0.1	0.0126 µM	0.0316 µM	–
CC(COc1ccc2c(c1)NC(=O)CO2)NCC(O)COc1cccc2[nH]ccc12 (stereo in doubt; 1a) [listing 2 of 2 here]	–	–	0.126 µM	–
O=C1COc2ccc(OCC3CCCN(CCOc4cccc5ncccc45)C3)cc2N1 (stereo not given)	0.3	0.00158 µM	0.0794 µM	–
CC(COc1ccc2c(c1)NC(=O)CO2)NCC(O)COc1cccc2[nH]ccc12 (stereo in doubt; 1) [listing 1 of 2 here]	–	–	0.0501 µM	–
CC(COc1ccc2c(c1)NC(=O)CO2)NCC(O)COc1cccc2[nH]ccc12 (stereo in doubt; 1c) [listing 2 of 2 here]	0.3	–	–	–
O=C1COc2ccc(OCC3CCN(CCOc4cccc5ncccc45)C3)cc2N1 (stereo not given)	0.3	0.00126 µM	0.0501 µM	–
O=C1COc2ccc(OC3CCN(CCOc4cccc5[nH]ccc45)CC3)cc2N1	0.2	0.00398 µM	0.00501 µM	–
Cc1ccc2c(OCCN3CCC(Cc4ccc5c(c4)NC(=O)CO5)CC3)cccc2n1	0.2	–	–	–
O=C1COc2ccc(OCCNCCCOc3cccc4[nH]ccc34)cc2N1	0.6	0.00158 µM	0.0794 µM	1 µM
O=C1COc2ccc(OC3CCN(CCOc4nccc5ccccc45)CC3)cc2N1	0.8	0.00794 µM	0.0501 µM	–
O=C1COc2ccc(OC3CCN(CCOc4ccnc5ccccc45)CC3)cc2N1	–	0.1 µM	–	–
CC(COc1ccc2c(c1)NC(=O)CO2)NCC(O)COc1cccc2[nH]ccc12 (stereo in doubt; 1) [listing 2 of 2 here]	0.3	–	–	–
O=C1COc2ccc(OC3CCN(CCOc4cccc5cccnc45)CC3)cc2N1	0.5	0.00631 µM	0.0398 µM	–
O=C1COc2ccc(OC3CCN(CCOc4cccc5ccccc45)CC3)cc2N1	0.4	0.00251 µM	0.1 µM	–
